One compound from ChEMBL document CHEMBL4028911, “Discovery of a Small-Molecule Bromodomain-Containing Protein 4 (BRD4) Inhibitor That Induces AMP-Activated Protein Kinase-Modulated Autophagy-Associated Cell Death in Breast Cancer” (J Med Chem, 2017) can be followed below.

In data set [1] the target is T1, Bromodomain-containing protein 4 (Homo sapiens, UniProt O60885). As to the kind of experiment: Inhibition of His/thioredoxin-tagged human recombinant BRD4 bromodomain-1 (43 to 166 residues) expressed in Escherichia coli BL21 Star (DE3) pre-incubated for 30 mins followed by biotinylated histone peptide H4 addition measured after 30 mins by AlphaScreen assay. (In general: Alpha assays give light when donor and acceptor beads are brought close together.)

For data set [2], the target named is T1, Bromodomain-containing protein 4. Put plainly: Inhibition of BRD4 in human MCF7 cells assessed as increase in ULK1 phosphorylation at ser317 at 1.5 uM up to 36 hrs by Western blot analysis. Type of data set: cell-based. Put shortly: (§1)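 MCF-7 (1.5 μM) or MDA-MB-231 (3 μM) cells treated for indicated times. Adherent and floating cells lysed in RIPA with 1 mM PMSF. Equal protein run on 10-15% SDS-PAGE, blotted to PVDF, blocked in milk or BSA, HRP/ECL detection. β-actin loading control.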
(In general: In western blotting, separated proteins are transferred to a membrane and probed.)

The subject of data set [3] is MDA-MB-231. As to the kind of experiment: Induction of autophagy in human MDA-MB-231 cells assessed as increase in LC3B puncta at 3 uM after 24 hrs by DAPI-staining based immunocytochemistry. Type of data set: functional, cell-based. Put shortly:
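MDA-MB-231 cells treated with 3 μM for 24 h. Blocked in PBS with 1.5% goat serum, anti-LC3B (1:200 in PBS/1% BSA) overnight at 4 °C, then FITC secondary 1 h at room temperature. DAPI counterstain; LC3B puncta scored by fluorescence microscopy.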

Data set [4] deals with T1, Bromodomain-containing protein 4. Put plainly: Inhibition of BRD4 in human MCF7 cells assessed as downregulation of AKT phosphorylation at thr308 at 1.5 uM measured up to 36 hrs by Western blot analysis. Type of data set: cell-based. Put shortly:
as §1

The target is the same in data set [5]. As to the kind of experiment: Inhibition of BRD4 in human MDA-MB-231 cells assessed as downregulation of AKT phosphorylation at thr308 at 3 uM measured up to 36 hrs by Western blot analysis. Type of data set: cell-based. Put shortly: as §1
Data set [6] deals with MDA-MB-231. As to the kind of experiment: Effect on mTOR expression in human MDA-MB-231 cells at 3 uM measured up to 36 hrs by Western blot analysis. Type of data set: ADME, cell-based. The note with it: mda-mb-231, 36 h. An outline of the steps: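 MCF-7 (1.5 µM) or MDA-MB-231 (3 µM) cells treated for indicated times. Adherent and floating cells lysed in RIPA with 1 mM PMSF, 4°C for 1 h. Equal protein run on 10-15% SDS-PAGE, transferred to PVDF, blocked with milk or BSA, probed with primary then HRP secondary antibodies, ECL detection; β-actin as loading control.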

The target of data set [7] is T1, Bromodomain-containing protein 4. Put plainly: Inhibition of BRD4 in human MCF7 cells assessed as downregulation of mTOR phosphorylation at ser244 at 1.5 uM measured up to 36 hrs by Western blot analysis. Type of data set: cell-based. An outline of the steps:
as §1

Data set [8] has the same target. As to the kind of experiment: Inhibition of BRD4 in human MDA-MB-231 cells assessed as induction of AMPKalpha phosphorylation at thr172 at 3 uM in presence of ATG5 siRNA by Western blot analysis. Type of data set: cell-based. Put shortly:
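Cells given 50 nM ATG5 or negative-control siRNA (Lipofectamine RNAiMAX) and used 48 h later, then exposed to 1.5 μM (MCF-7) or 3 μM (MDA-MB-231). p-AMPKα analysed by western blot with β-actin loading control.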

Data set [9] has as its system MDA-MB-231. As to the kind of experiment: Antitumor activity against human MDA-MB-231 cells xenografted in nude BALB/c mouse assessed as tumor growth inhibition at 25 to 100 mg/kg, ig administered once a day for 27 days measured every 3 days relative to control. Type of data set: functional. An outline of the steps: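 Female BALB/c nude mice, 6-8 weeks, 20-22 g, injected subcutaneously with 5×10^6 MCF-7 or MDA-MB-231 cells. At 100 mm³ tumor volume (V = L×W²/2), split into four groups: 25, 50 or 100 mg/kg intragastric once daily for 24 or 27 days, or vehicle. Tumor volume and body weight measured every 3 days; tumors excised and weighed at end. MCF-7 n=7, MDA-MB-231 n=6 per group.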
For orientation: A xenograft is tissue or cells of one species grown in another, often human tumour cells in immunodeficient mice.

Data set [10] concerns Mus musculus. Put plainly: In vivo Antiproliferative activity in BALB/c mouse xenografted with human MCF7 cells assessed as reduction in Ki-67 positive cells at 100 mg/kg, ig administered once a day for 24 days by hematoxylin-staining based immunohistochemistry analysis. Type of data set: functional, organism-based. Put shortly: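 Xenograft tumors from vehicle and 100 mg/kg groups were formalin-fixed and sectioned. Antigen retrieval by microwaving in EDTA buffer (pH 8.0) or citrate buffer (pH 6.0). […] Percentage of positive staining quantified.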

Data set [11] relates to Mus musculus. As to the kind of experiment: In vivo inhibition of c-Myc expression in BALB/c mouse xenografted with human MCF7 cells at 100 mg/kg, ig administered once a day for 24 days by Western blot analysis. Type of data set: functional, organism-based. An outline of the steps:
(§2)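 Tumor tissues excised from MCF-7 or MDA-MB-231 xenograft mice were lysed and analysed by western blot for BRD4, c-Myc, LC3 and cleaved caspase-3.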

Data set [12] deals with T1, Bromodomain-containing protein 4. As to the kind of experiment: Inhibition of BRD4 interaction with AMPK in human MDA-MB-231 cells at 3 uM by co-immunoprecipitation assay. Type of data set: cell-based. An outline of the steps:
(§3)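 Cells lysed in RIPA buffer (40 mM Tris-HCl pH 7.5, 150 mM NaCl, 0.5% NP-40, 5% glycerol, 10 mM NaF, protease inhibitors). Lysates incubated overnight at 4 °C with BRD4 or p53 antibody plus protein A/G beads, washed 3 times, resolved on 10% SDS-PAGE and blotted for AMPKα or p53.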

Data set [13] has the same target. Put plainly: Inhibition of BRD4 interaction with p53 in human MCF7 cells at 1.5 uM by co-immunoprecipitation assay. Type of data set: cell-based. Put shortly:
as §3

For another data set, the species on record is Homo sapiens. As to the kind of experiment: Increase in p53 interaction with AMPK in human MCF7 cells at 1.5 uM by co-immunoprecipitation assay. Type of data set: cell-based. Put shortly:
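Cells left untreated or treated, then lysed in RIPA (40 mM Tris-HCl pH 7.5, 150 mM NaCl, 0.5% NP-40, protease inhibitors, 5% glycerol, 10 mM NaF). Lysates incubated overnight at 4°C with BRD4 or p53 antibodies plus protein A/G beads, washed 3 times, resolved on 10% SDS-PAGE. Blots probed for p53 and AMPKα; inputs checked for BRD4, p53 and AMPKα.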

In a further data set the test system is MCF7. Put plainly: Induction of autophagy in human MCF7 cells assessed as assessed as cytoplasmic vacuolization. Type of data set: functional, cell-based.
Data set [14] addresses T1, Bromodomain-containing protein 4. As to the kind of experiment: Inhibition of BRD4 in human MCF7 cells assessed as reduction in ATG13 protein expression at 1.5 uM up to 36 hrs by Western blot analysis. Type of data set: cell-based. An outline of the steps:
as §1

Data set [15] shares this target. As to the kind of experiment: Inhibition of BRD4 in human MCF7 cells assessed as reduction in FIP200 protein expression at 1.5 uM up to 36 hrs by Western blot analysis. Type of data set: cell-based. Put shortly:
as §1

Data set [16] has as its system Mus musculus. As to the kind of experiment: Induction of LC3 accumulation in BALB/c mouse xenografted with human MDA-MB-231 cells at 100 mg/kg, ig administered once a day for 24 days by Western blot analysis. Type of data set: functional, organism-based. Put shortly: as §2
A further data set has as its system MCF-7. As to the kind of experiment: Downregulation of HMGB1 expression in human MCF-7 cells at 1.5 uM measured up to 24 hrs by Western blot analysis.

The structures appear in SMILES notation. Calls of active or inactive are those of the source. The calls are words filed in the database; no cut-off is given here.

The term IC50 denotes the midpoint of a concentration-inhibition curve. Broadly, the TGI is the reduction of tumour growth relative to the control group.

On to `Cc1cc(-c2nc3sc4c(c3c(=O)[nH]2)CCN(C)C4)cc(C)c1O`, for which the IC50 in data set [1] was 430 nM. In addition, the inhibition entry in data set [2], in [4], in data set [5], in data set [7], in data set [8] and in data set [12] was “Active” throughout. Further, the inhibition result in data set [13], in data set [14] and in data set [15] was “Active” each time. For the same compound, the result in the data set on MDA-MB-231 [3], in the data set with Mus musculus [10], with Mus musculus [11], in the data set listed under Homo sapiens, in the data set with MCF7 and with Mus musculus [16] was Active. The outcome in the data set on MCF-7 was Active. In the data set on MDA-MB-231 [6], the Activity entry is on record as “Non-Toxic”. In addition, in the data set on MDA-MB-231 [9], the TGI was 76%.
